Screening results: PubChem, The Scripps Research Institute Molecular Screening Center
Only some compounds are listed: those with a hit (about 1.9% of all), similar ones and a draw of the others.
NPY-Y1 antag: NPY-Y1 receptor antagonists, primary screen, cell-based | Neuropeptide Y receptor type 1 (Homo sapiens), P25929 | HEK293-CNG Y1 cells, membrane potential fluorescence; NPY at EC95, then isoproterenol | inhibition, % at 3.6 µM | actives 1% (n = 200,000);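 active means inhibition above the campaign mean inhibition of all tested compounds plus 3 SD, cut at about 20% in these data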
Target sequence (P25929 whole entry, looked up): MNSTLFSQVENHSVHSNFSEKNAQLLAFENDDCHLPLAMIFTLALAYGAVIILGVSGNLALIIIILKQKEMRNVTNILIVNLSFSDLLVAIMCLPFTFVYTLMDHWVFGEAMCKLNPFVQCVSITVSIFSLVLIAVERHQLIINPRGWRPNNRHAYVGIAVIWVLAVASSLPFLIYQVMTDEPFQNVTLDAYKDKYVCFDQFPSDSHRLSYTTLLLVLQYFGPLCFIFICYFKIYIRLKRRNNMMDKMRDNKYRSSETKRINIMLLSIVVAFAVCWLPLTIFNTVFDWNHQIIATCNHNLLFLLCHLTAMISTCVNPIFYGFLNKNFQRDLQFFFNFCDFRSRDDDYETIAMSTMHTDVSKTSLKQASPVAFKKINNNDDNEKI
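Material: HEK293 Y1/CNG channel cell line | Also added: NPY (25 nM), isoproterenol (1 µM), Ro 20-1724 (25 µM) | Compound: One concentration, 3.6 µM, in 0.4% DMSO | Schedule: 3 h dye uptake, 1 h room-temperature compound, 45 min post-isoproterenol | Signal: Membrane-potential fluorescent dye readout | Read-out: % inhibition of NPY effect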
NPY-Y2 antag: NPY-Y2 receptor antagonists, primary screen, cell-based; Neuropeptide Y receptor type 2 (Homo sapiens), P49146; NPY-Y2 expressing cells, antagonist mode; inhibition, % at 2.7 µM; actives 0.99% (n = 140,000); AID 793, 2007; in the data active means inhibition above about 17%
NPY-Y2 PAM-ag: NPY-Y2 potentiators or agonists, primary screen, cell-based; AID 1359, 2008; cells expressing NPY-Y2, potentiator/agonist read-out; activation, % at 3.6 µM; Neuropeptide Y receptor type 2 (Homo sapiens), P49146; actives 0.45% (n = 220,000); in the data active means activation above about 27%;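 further: cells stimulated with NPY near EC25 plus isoproterenol at EC100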
NPY1 pot ag: NPY-Y1 receptor potentiators or agonists, primary screen, cell-based | Neuropeptide Y receptor type 1 (Homo sapiens), P25929 | NPY-Y1 expressing cells, potentiator/agonist activation | activation, % at 3.6 µM | actives 0.37% (n = 220,000) | AID 1304, 2008; in the data active means activation above about 33%, passing the limit was not always enough;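 further: cells stimulated with NPY at EC10 then isoproterenol at EC100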
NPY-Y2 pot conf: NPY-Y2 potentiators or agonists, confirmation, cell-based | shares compounds with NPY-Y2 PAM-ag | actives 20% (n = 450) | activation, % at 3.6 µM | cell-based NPY-Y2 potentiator/agonist assay; in the data active means activation above about 33%
NPY-Y1 potentiator: NPY-Y1 potentiators or agonists, counter-screen for NPY-Y2 potentiator project, cell-based, fluorescence | Y1 HEK293-CNG cells, membrane potential fluorescence | activation, % at 3.6 µM | shares compounds with NPY-Y2 PAM-ag | actives 20% (n = 450) | AID 1651, 2009; in the data active means activation above about 45%;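 further: cells stimulated with submaximal NPY then isoproterenol with phosphodiesterase inhibitor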
NPY-Y1 agonist 2: NPY-Y1 direct agonists, selectivity assay for NPY-Y2 potentiator project, cell-based, fluorescence; actives 37% (n = 450); shares compounds with NPY-Y2 PAM-ag; activation, % at 3.6 µM; HEK293 Y1-CNGC, membrane potential fluorescence, agonism; AID 1702, 2009;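 active means activation above the mean of DMSO-only control wells plus 3 SD, cut at about 18% in these data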;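 further: cells stimulated with 1 µM isoproterenol plus the PDE inhibitor Ro 20-1724; Y1 agonists lower the membrane potential dye signal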
CNGC inhibitor: CNGC cAMP sensor activity inhibitors, counter-screen for NPY-Y2 potentiator project, cell-based, HEK293-CNG parental, membrane potential fluorescence; isoproterenol cAMP; actives 32% (n = 450); shares compounds with NPY-Y2 PAM-ag; inhibition, % at 3.6 µM;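 active means inhibition above the control-well mean plus 3 SD of those wells, cut at about 22% in these data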
NPY-Y2 ag 2: NPY-Y2 direct agonists, counter-screen for NPY-Y2 potentiator project, cell-based, fluorescence; shares compounds with NPY-Y2 PAM-ag; HEK293 Y2/CNGC cells, membrane potential fluorescence, agonist mode; activation, % at 3.6 µM; actives 56% (n = 450);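 active means activation above the mean of solvent-only control wells plus 3 SD, cut at about 10% in these data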;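 further: cells stimulated by isoproterenol with no NPY added so direct agonism is tested; agonism lowers probe fluorescence through less cAMP and CNG channel opening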
A number is an active result; 0 = inactive; - = no result given.

SMILES	NPY-Y1 antag	NPY-Y2 antag	NPY-Y2 PAM-ag	NPY1 pot ag	NPY-Y2 pot conf	NPY-Y1 potentiator	NPY-Y1 agonist 2	CNGC inhibitor	NPY-Y2 ag 2
CCOC(=O)N1CCN(CC(O)COCC2=CCC3CC2C3(C)C)CC1 (centres undefined)	0	0	43.4	0	0	0	0	0	0
CCOc1ccc(-c2nnc3n2N=C(c2ccc(OC)cc2)CS3)cc1	0	0	0	0	-	-	-	-	-
CCOC(=O)C1(Cc2cccc(F)c2)CCN(C(=O)c2cnc(C)cn2)CC1	0	-	0	0	-	-	-	-	-
Cc1nc(CSc2nc3[nH]ncc3c(=O)n2-c2ccccc2)cs1	0	0	0	0	-	-	-	-	-
Cc1nc(NCCCn2ccnc2)c2ccccc2n1	0	0	0	0	-	-	-	-	-
O=C(c1ccc(F)cc1F)C1CCN(c2ccc([N+](=O)[O-])cn2)CC1	-	-	46.2	0	0	0	0	0	11.8
CCC(C)NC(=O)NCc1ccccc1F (centres undefined)	0	-	0	0	-	-	-	-	-
CCN(CC)S(=O)(=O)c1ccc2[nH]cc(C(=O)NCCCN3CCCCC3)c(=O)c2c1	0	0	0	0	-	-	-	-	-
C=CCn1c(=O)c(C(=O)Nc2ccccc2O)c(O)c2ccccc21	0	0	53.0	0	0	0	0	0	0
Cc1ccc(N2C(SCC(=O)O)=NC(=Nc3cccc(C)c3)C23CCCC3)cc1	0	-	70.3	0	0	0	0	0	0
O=S(=O)(Nc1nc2ccccc2nc1Nc1cccc(S(=O)(=O)N2CCCCC2)c1)c1ccccc1	0	0	37.9	0	74.2	67.6	65.1	44.3	58.3
CCC(=O)Nc1c2c(nn1-c1ccc(OC)cc1)CS(=O)C2 (centres undefined)	0	0	0	0	-	-	-	-	-
CN(C)Cc1ccccc1Sc1ccccc1Br	0	0	0	0	-	-	-	-	-
CCCCNc1ccc(C(=O)O)cc1	-	-	0	0	-	-	-	-	-
O=C(Nc1nc(-c2ccccc2)cs1)c1ccccc1NS(=O)(=O)c1ccc(F)cc1	0	0	46.1	0	0	0	0	0	0
Cc1c(NC(=O)c2ccc(CN3CCc4ccccc4C3)cc2)c(=O)n(-c2ccccc2)n1C	0	0	0	0	-	-	-	-	-
O=C(Nc1ccc(F)cc1)Nc1nnc(-c2ccco2)s1	0	-	0	0	-	-	-	-	-
Nc1c(-c2ccccc2)c(CSc2nc3ccccc3[nH]2)nn1-c1cccc(Cl)c1	0	0	31.6	0	38.8	0	35.6	27.6	56.5
CC(Oc1cc(Cl)ccc1Cl)C(=O)N/N=C\c1ccnn1C (centres undefined)	0	0	27.4	0	0	0	0	0	0
COc1cccc2cc(-c3nc(-c4cccs4)cs3)c(=O)oc12	0	0	0	0	-	-	-	-	-
Nc1c(-c2ccccc2)c(CSc2nc3ccccc3[nH]2)nn1-c1ccc(Cl)cc1	0	0	28.9	0	0	0	0	0	33.0
O=C(c1ccco1)N1CCN(C(=O)c2sccc2-c2ccccc2)CC1	0	0	26.6	0	0	0	0	0	0
O=C(NCc1cn(-c2ccccc2)nc1-c1ccc(F)cc1)c1cccc([N+](=O)[O-])c1	0	0	0	0	-	-	-	-	-
COCCNC(=O)CN1C(=O)CSc2cc(S(=O)(=O)N3CCCCCC3)ccc21	0	0	97.2	0	0	0	0	0	0
O=C(COC(=O)c1ccco1)Nc1nc2ccc([N+](=O)[O-])cc2s1	-	-	41.7	0	0	50.0	52.8	39.5	48.7
SMILES	NPY-Y1 antag	NPY-Y2 antag	NPY-Y2 PAM-ag	NPY1 pot ag	NPY-Y2 pot conf	NPY-Y1 potentiator	NPY-Y1 agonist 2	CNGC inhibitor	NPY-Y2 ag 2
CCOC(=O)c1c(C)sc2c1N(C(=O)CCl)c1cc(Cl)ccc1S2	0	0	38.2	0	0	0	33.9	0	0
CN(Cc1ccccc1)C(=O)COC(=O)c1cc(NS(=O)(=O)c2cccs2)ccc1O	0	-	35.2	0	0	0	0	0	0
Cc1ccc(O)c(-c2cc(-c3ccccc3[N+](=O)[O-])[nH]n2)c1	0	0	35.0	0	34.5	0	35.6	33.4	34.5
O=C(CSCc1ccc(Cl)cc1)N/N=C/c1ccccc1	0	0	0	0	-	-	-	-	-
Nc1nc(Nc2ccccc2)nc(NCc2ccccc2)c1[N+](=O)[O-]	-	-	0	0	-	-	-	-	-
CCOP(=O)(OCC)C(C)(C)NC(=O)Nc1ccc(Cl)c(Cl)c1	-	-	0	0	-	-	-	-	-
O=C(COc1ccc(Cl)cc1)Nc1ncc([N+](=O)[O-])s1	0	-	39.6	0	0	0	0	0	10.3
Cc1cccc2c(N)c3c(nc12)CCCC3 (tested in a mixture with another compound)	0	-	48.5	0	51.6	63.6	0	0	48.3
CCC(CC)COC(=O)C(C#N)c1nc2ccccc2nc1N1CCN(CC)CC1 (centres undefined)	0	0	30.9	0	51.7	56.9	32.7	46.4	64.2
COC(=O)COc1ccc(S(=O)(=O)N2CCN(c3ccccc3F)CC2)cc1	0	0	36.1	0	35.0	0	33.6	25.1	25.9
Cc1ccc(NC(=O)COC(=O)/C(=C/c2cccs2)c2cccs2)cc1S(=O)(=O)N(C)C	0	0	0	0	-	-	-	-	-
CC(C)CC(NC(=O)c1ccc(Cl)cc1)C(=O)OCc1cc([N+](=O)[O-])cc2c1OCOC2 (centres undefined)	0	0	28.3	0	0	0	0	0	18.1
CC(SC(=S)N1CCCC1)C(=O)O (centres undefined)	0	-	36.7	0	0	0	0	0	12.5
Cc1cc(C)nc(N2CCCC(C(=O)NCc3ccc4c(c3)OCO4)C2)n1 (centres undefined)	0	-	72.4	0	0	0	0	0	0
Cc1cccc(C)c1Nc1c(-c2ccc(N3CCOCC3)cc2)nc2ncccn12	0	0	43.0	0	91.0	110.8	96.0	82.6	97.4
COc1ccc(C(=O)CCc2nc3ccccc3s2)cc1	0	0	0	0	-	-	-	-	-
Cc1n[nH]c(C)c1N=Nc1ccc(Br)cc1	0	-	30.7	0	0	0	0	0	0
CCOC(=O)C(Sc1cc(-c2ccccc2)nc2ncnn12)C(C)=O (centres undefined)	-	-	0	0	-	-	-	-	-
Cc1ccc(C2C3=C(CCCC3=O)Nc3c2c(C)nn3-c2ccccn2)o1 (centres undefined)	0	-	0	0	-	-	-	-	-
